According to ChEMBL document CHEMBL2157922, “Synthesis and antifungal activity of diverse C-2 pyridinyl and pyridinylvinyl substituted quinolines” (2012):
In brackets after ≈: the same amount, converted by molar mass.

Experiments:
[1] = tested on: Cryptococcus neoformans; experiment: Antifungal activity against Cryptococcus neoformans IM 972724 after 48 hrs by broth microdilution technique; type: functional; details: IM 972724, 48 h
Procedure, shortened: (§1)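 C. neoformans was tested by 96-well RPMI-1640 microdilution, with DMSO-matched growth and sterility control wells. Plates were incubated 48 h at 30 °C in a moist, dark chamber and read at OD405. % inhibition = 100 − (CTW − SCW)/(GCW − SCW), in duplicate. For the clinical isolates, MIC80 and MIC50 are the lowest concentrations giving 80% and 50% inhibition.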

[2] = tested on: Candida albicans; experiment: Antifungal activity against Candida albicans ATCC 10231 at 7.8 ug/ml after 24 hrs; type: functional; details: ATCC 10231, 24 h
Procedure, shortened: (§2)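 C. albicans was grown in 96-well RPMI-1640 broth microdilution with compound wells diluted from DMSO stocks. Growth wells with matched DMSO and sterility wells were included. After 24 h at 30 °C in a moist, dark chamber, OD405 was read. % inhibition = 100 − (CTW − SCW)/(GCW − SCW) OD, done in duplicate.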

[3] = tested on: Candida albicans; experiment: Antifungal activity against Candida albicans CCC 129 after 48 hrs by broth microdilution technique; type: functional; details: CCC 129, 48 h
[4] = tested on: Cryptococcus neoformans; experiment: Antifungal activity against Cryptococcus neoformans IM 972751 after 48 hrs by broth microdilution technique; type: functional; details: IM 972751, 48 h; procedure, shortened: as §1
[5] = tested on: Cryptococcus neoformans; experiment: Antifungal activity against Cryptococcus neoformans ATCC 32264 at 31.2 ug/ml after 48 hrs; type: functional; details: ATCC 32264, 48 h; procedure, shortened: as §1
[6] = tested on: Candida albicans; experiment: Antifungal activity against Candida albicans ATCC 10231 at 31.2 ug/ml after 24 hrs; type: functional; details: ATCC 10231, 24 h; procedure, shortened: as §2
[7] = tested on: Cryptococcus neoformans; experiment: Antifungal activity against Cryptococcus neoformans IM 983036 after 48 hrs by broth microdilution technique; type: functional; details: IM 983036, 48 h; procedure, shortened: as §1
[8] = tested on: Candida albicans; experiment: Antifungal activity against Candida albicans ATCC 10231 after 48 hrs by broth microdilution technique; type: functional; details: ATCC 10231, 48 h
Procedure, shortened: (§3)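 Yeasts were tested by CLSI broth microdilution in RPMI-1640 buffered to pH 7.0 with MOPS, with compound from 250 down to 0.98 in DMSO stocks. Trays were held at 30 °C in a moist, dark chamber. MIC100, the lowest concentration giving total visual inhibition against the growth control, was read by eye at 48 h.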

[9] = tested on: Candida albicans; experiment: Antifungal activity against Candida albicans CCC 128 after 48 hrs by broth microdilution technique; type: functional; details: CCC 128, 48 h
[10] = tested on: Aspergillus flavus; experiment: Antifungal activity against Aspergillus flavus ATCC 9170 after 48 hrs by broth microdilution technique; type: functional; details: ATCC 9170, 48 h
Procedure, shortened: (§4)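 Moulds and dermatophytes were run by CLSI broth microdilution in MOPS-buffered RPMI-1640 at pH 7.0. Aspergillus was incubated at 30 °C and dermatophytes at 28–30 °C, in a moist, dark chamber. MIC100, the lowest concentration with no visible growth, was read visually at a time set by growth of the control fungus.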

[11] = tested on: Aspergillus fumigatus; experiment: Antifungal activity against Aspergillus fumigatus ATCC 26934 after 48 hrs by broth microdilution technique; type: functional; details: ATCC 26934, 48 h; procedure, shortened: as §4
[12] = tested on: Saccharomyces cerevisiae; experiment: Antifungal activity against Saccharomyces cerevisiae ATCC 9763 after 48 hrs by broth microdilution technique; type: functional; details: ATCC 9763, 48 h; procedure, shortened: as §3
[13] = tested on: Cryptococcus neoformans; experiment: Antifungal activity against Cryptococcus neoformans ATCC 32264 at 3.9 ug/ml after 48 hrs; type: functional; details: ATCC 32264, 48 h; procedure, shortened: as §1
[14] = tested on: Cryptococcus neoformans; experiment: Antifungal activity against Cryptococcus neoformans ATCC 32264 at 15.6 ug/ml after 48 hrs; type: functional; details: ATCC 32264, 48 h; procedure, shortened: as §1
[15] = tested on: Cryptococcus neoformans; experiment: Antifungal activity against Cryptococcus neoformans IM 042074 after 48 hrs by broth microdilution technique; type: functional; details: IM 042074, 48 h; procedure, shortened: as §1
[16] = tested on: Cryptococcus neoformans; experiment: Antifungal activity against Cryptococcus neoformans IM 00319 after 48 hrs by broth microdilution technique; type: functional; details: IM 00319, 48 h; procedure, shortened: as §1
[17] = tested on: Candida albicans; experiment: Antifungal activity against Candida albicans CCC 125 after 48 hrs by broth microdilution technique; type: functional; details: CCC 125, 48 h
[18] = tested on: Candida albicans; experiment: Antifungal activity against Candida albicans CCC 130 after 48 hrs by broth microdilution technique; type: functional; details: CCC 130, 48 h
[19] = tested on: Candida parapsilosis; experiment: Antifungal activity against Candida parapsilosis CCC 124 after 48 hrs by broth microdilution technique; type: functional; details: Lodderomyces parapsilosis, CCC 124, 48 h
[20] = tested on: Candida albicans; experiment: Antifungal activity against Candida albicans CCC 126 after 48 hrs by broth microdilution technique; type: functional; details: CCC 126, 48 h
[21] = tested on: Candida tropicalis; experiment: Antifungal activity against Candida tropicalis CCC 131 after 48 hrs by broth microdilution technique; type: functional; details: CCC 131, 48 h
[22] = tested on: Nakaseomyces glabratus; experiment: Antifungal activity against Candida glabrata CCC 115 after 48 hrs by broth microdilution technique; type: functional; details: CCC 115, 48 h
[23] = tested on: Cryptococcus neoformans; experiment: Antifungal activity against Cryptococcus neoformans ATCC 32264 after 48 hrs by broth microdilution technique; type: functional; details: ATCC 32264, 48 h; procedure, shortened: as §3
[24] = tested on: Candida albicans; experiment: Antifungal activity against Candida albicans CCC 130 after 24 hrs by broth microdilution technique; details: CCC 130, 24 h
[25] = tested on: Candida albicans; experiment: Antifungal activity against Candida albicans ATCC 10231 at 15.6 ug/ml after 24 hrs; type: functional; details: ATCC 10231, 24 h; procedure, shortened: as §2
[26] = tested on: Pichia kudriavzevii; experiment: Antifungal activity against Candida krusei CCC 117 after 48 hrs by broth microdilution technique; type: functional; details: CCC 117, 48 h
[27] = tested on: Nannizzia gypsea; experiment: Antifungal activity against Microsporum gypseum CCC 115 after 48 hrs by broth microdilution technique; type: functional; details: CCC 115, 48 h; procedure, shortened: as §4
[28] = tested on: Candida albicans; experiment: Antifungal activity against Candida albicans CCC 127 after 48 hrs by broth microdilution technique; type: functional; details: CCC 127, 48 h
[29] = tested on: Trichophyton mentagrophytes; experiment: Antifungal activity against Trichophyton mentagrophytes ATCC 9972 after 48 hrs by broth microdilution technique; type: functional; details: ATCC 9972, 48 h; procedure, shortened: as §4
[30] = tested on: Aspergillus niger; experiment: Antifungal activity against Aspergillus niger ATCC 9029 after 48 hrs by broth microdilution technique; type: functional; details: ATCC 9029, 48 h; procedure, shortened: as §4
[31] = tested on: Cryptococcus neoformans; experiment: Antifungal activity against Cryptococcus neoformans IM 983040 after 48 hrs by broth microdilution technique; type: functional; details: IM 983040, 48 h; procedure, shortened: as §1
[32] = tested on: Trichophyton rubrum; experiment: Antifungal activity against Trichophyton rubrum CCC 113 after 48 hrs by broth microdilution technique; type: functional; details: CCC 113, 48 h

MIC50 [1]: 3.9 µg/mL (≈ 16.6 µM)
MIC80 [1]: 7.8 µg/mL (≈ 33.3 µM)
MIC50 [3]: 31.2 µg/mL (≈ 133 µM)
MIC80 [3]: 62.5 µg/mL (≈ 267 µM)
MIC50 [4]: 3.9 µg/mL (≈ 16.6 µM)
MIC80 [4]: 15.6 µg/mL (≈ 66.6 µM)
MIC50 [7]: 3.9 µg/mL (≈ 16.6 µM)
MIC80 [7]: 7.8 µg/mL (≈ 33.3 µM)
MIC [8]: 62 µg/mL (≈ 265 µM)
MIC50 [8]: 7.8 µg/mL (≈ 33.3 µM)
MIC80 [8]: 15.6 µg/mL (≈ 66.6 µM)
MIC50 [9]: 31.2 µg/mL (≈ 133 µM)
MIC80 [9]: 62.5 µg/mL (≈ 267 µM)
MIC [10]: 62 µg/mL (≈ 265 µM)
MIC [11]: 62 µg/mL (≈ 265 µM)
MIC [12]: 62 µg/mL (≈ 265 µM)
MIC50 [15]: 3.9 µg/mL (≈ 16.6 µM)
MIC80 [15]: 7.8 µg/mL (≈ 33.3 µM)
MIC50 [16]: 7.8 µg/mL (≈ 33.3 µM)
MIC80 [16]: 15.6 µg/mL (≈ 66.6 µM)
MIC50 [17]: 62.5 µg/mL (≈ 267 µM)
MIC80 [17]: 125 µg/mL (≈ 533 µM)
MIC80 [18]: 62.5 µg/mL (≈ 267 µM)
MIC50 [19]: 15.6 µg/mL (≈ 66.6 µM)
MIC80 [19]: 31.2 µg/mL (≈ 133 µM)
MIC50 [20]: 15.6 µg/mL (≈ 66.6 µM)
MIC80 [20]: 31.2 µg/mL (≈ 133 µM)
MIC50 [21]: 15.6 µg/mL (≈ 66.6 µM)
MIC80 [21]: 31.2 µg/mL (≈ 133 µM)
MIC50 [22]: 62.5 µg/mL (≈ 267 µM)
MIC80 [22]: 62.5 µg/mL (≈ 267 µM)
MIC [23]: 31 µg/mL (≈ 132 µM)
MIC50 [23]: 3.9 µg/mL (≈ 16.6 µM)
MIC80 [23]: 15.6 µg/mL (≈ 66.6 µM)
MIC50 [24]: 31.2 µg/mL (≈ 133 µM)
MIC50 [26]: 31.2 µg/mL (≈ 133 µM)
MIC80 [26]: 62.5 µg/mL (≈ 267 µM)
MIC [27]: 62 µg/mL (≈ 265 µM)
MIC50 [28]: 62.5 µg/mL (≈ 267 µM)
MIC80 [28]: 62.5 µg/mL (≈ 267 µM)
MIC [29]: 62 µg/mL (≈ 265 µM)
MIC [30]: 250 µg/mL (≈ 1070 µM)
MIC50 [31]: 3.9 µg/mL (≈ 16.6 µM)
MIC80 [31]: 7.8 µg/mL (≈ 33.3 µM)
MIC [32]: 62 µg/mL (≈ 265 µM)
Structure (SMILES): CCc1ccc2nc(-c3ccccn3)ccc2c1
inhibition at 7.8 µg/mL [2]: 50%
inhibition at 31.2 µg/mL [5]: 80%
inhibition at 31.2 µg/mL [6]: 80%
MFC [8]: 250 µg/mL (≈ 1070 µM)
MFC [10]: 125 µg/mL (≈ 533 µM)
MFC [11]: 125 µg/mL (≈ 533 µM)
MFC [12]: 250 µg/mL (≈ 1070 µM)
inhibition at 3.9 µg/mL [13]: 50%
inhibition at 15.6 µg/mL [14]: 80%
MFC [23]: 125 µg/mL (≈ 533 µM)
inhibition at 15.6 µg/mL [25]: 80%
MFC [27]: 62 µg/mL (≈ 265 µM)
MFC [29]: 62 µg/mL (≈ 265 µM)
MFC [30]: > 250 µg/mL
MFC [32]: 62 µg/mL (≈ 265 µM)
